Reference: ChEMBL document CHEMBL4428090, “Modeling, Synthesis, and Biological Evaluation of Potential Retinoid X Receptor (RXR)-Selective Agonists: Analogues of 4-[1-(3,5,5,8,8-Pentamethyl-5,6,7,8-tetrahydro-2-naphthyl)ethynyl]benzoic Acid (Bexarotene) and 6-(Ethyl(5,5,8,8-tetrahydronaphthalen-2-yl)amino)nicotinic Acid (NEt-TMN)” (J Med Chem, 2016)
The source made the active and inactive calls. The rule behind the calls is not given here.

Experiments:
Format in all cases: cell-based
[1] = target: T1, Retinoid X receptor (Homo sapiens, UniProt P28702+P48443+P19793); experiment: Agonist activity at human RXR binding domain and activation domain expressed in human HCT116 cells assessed as rexinoid activity incubated for 24 hrs by luciferase reporter gene based mammalian two-hybrid assay
T1 sequence (P28702 whole entry): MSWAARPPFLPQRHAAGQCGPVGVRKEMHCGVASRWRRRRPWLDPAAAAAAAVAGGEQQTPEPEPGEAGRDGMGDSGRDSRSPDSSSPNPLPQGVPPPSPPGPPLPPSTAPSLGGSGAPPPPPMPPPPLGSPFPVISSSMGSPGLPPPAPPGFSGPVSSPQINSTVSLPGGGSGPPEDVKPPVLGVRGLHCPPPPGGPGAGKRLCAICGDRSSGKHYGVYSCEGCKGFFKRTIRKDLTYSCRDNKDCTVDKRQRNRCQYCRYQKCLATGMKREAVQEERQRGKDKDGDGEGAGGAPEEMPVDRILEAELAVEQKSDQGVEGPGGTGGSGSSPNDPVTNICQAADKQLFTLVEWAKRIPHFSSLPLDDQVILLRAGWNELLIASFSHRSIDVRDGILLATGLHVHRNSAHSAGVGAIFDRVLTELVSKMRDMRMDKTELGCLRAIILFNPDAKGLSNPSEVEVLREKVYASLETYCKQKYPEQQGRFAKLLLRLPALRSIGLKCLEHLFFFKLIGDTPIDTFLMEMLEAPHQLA
T1 sequence (P48443 whole entry): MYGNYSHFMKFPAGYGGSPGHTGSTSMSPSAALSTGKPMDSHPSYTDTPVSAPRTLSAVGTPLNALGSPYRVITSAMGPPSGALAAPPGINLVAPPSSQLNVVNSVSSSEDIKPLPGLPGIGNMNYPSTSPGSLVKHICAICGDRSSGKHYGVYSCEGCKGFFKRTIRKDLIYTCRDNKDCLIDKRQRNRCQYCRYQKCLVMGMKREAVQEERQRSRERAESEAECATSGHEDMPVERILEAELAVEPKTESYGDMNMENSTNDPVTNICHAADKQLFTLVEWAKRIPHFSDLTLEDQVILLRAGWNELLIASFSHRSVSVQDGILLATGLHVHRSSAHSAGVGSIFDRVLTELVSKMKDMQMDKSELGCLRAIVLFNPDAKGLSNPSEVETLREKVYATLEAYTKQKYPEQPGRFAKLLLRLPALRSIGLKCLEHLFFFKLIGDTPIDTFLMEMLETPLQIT
T1 sequence (P19793 whole entry): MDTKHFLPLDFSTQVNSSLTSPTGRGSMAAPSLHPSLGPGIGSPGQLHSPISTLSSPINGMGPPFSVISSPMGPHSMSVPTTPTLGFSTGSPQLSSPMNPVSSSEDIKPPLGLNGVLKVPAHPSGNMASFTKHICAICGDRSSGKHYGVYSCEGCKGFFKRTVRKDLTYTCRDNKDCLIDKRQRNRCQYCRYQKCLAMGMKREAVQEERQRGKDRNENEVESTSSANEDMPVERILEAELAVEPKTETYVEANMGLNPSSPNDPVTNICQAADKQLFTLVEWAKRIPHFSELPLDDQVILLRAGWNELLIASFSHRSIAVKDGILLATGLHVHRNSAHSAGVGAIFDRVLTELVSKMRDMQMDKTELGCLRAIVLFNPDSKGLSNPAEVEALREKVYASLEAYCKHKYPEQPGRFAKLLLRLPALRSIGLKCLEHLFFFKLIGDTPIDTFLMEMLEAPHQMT

[2] = target: T2, Retinoid X receptor (Homo sapiens) (UniProt P28702+P48443+P19793); experiment: Agonist activity at human RXR binding domain and activation domain expressed in human HCT116 cells assessed as rexinoid activity at 100 nM incubated for 24 hrs by luciferase reporter gene based mammalian two-hybrid assay relative to bexarotene
In short: (§1)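 HCT-116 cells plated overnight (80,000/well, DMEM with 10% FBS), co-transfected for 24 h with human RXR binding-domain (bait) and activation-domain (prey) vectors, pFR-Luc Gal4 reporter and renilla control. Treated 24 h at 25, 100 or 1000 nM final; vehicle ethanol or DMSO 0.1%. Dual-luciferase read-out. Three independent assays in triplicate; bexarotene set to 100%.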

[3] = target: T2, Retinoid X receptor (Homo sapiens); experiment: Agonist activity at human RXR binding domain and activation domain expressed in human HCT116 cells assessed as rexinoid activity at 1000 nM incubated for 24 hrs by luciferase reporter gene based mammalian two-hybrid assay relative to bexarotene; in short: as §1
[4] = target: T3, Retinoic acid receptor RXR-alpha (Homo sapiens) (UniProt P19793); experiment: Agonist activity at human RXRalpha expressed in human HCT116 cells assessed as increase in RXRE-mediated transcription at 1000 nM incubated for 24 hrs by RXRE luciferase reporter gene assay relative to bexarotene
T3 sequence (whole entry): T1 sequence (P19793 whole entry)
In short: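 HCT-116 cells (80,000/well) co-transfected for 24 h with 250 ng RXRE-luciferase reporter (DR1 element from the rat cellular retinol binding protein II gene), 25 ng pSG5-human RXRα and 20 ng renilla. Dosed 24 h at 25, 100 or 1000 nM final; ethanol or DMSO vehicle 0.1%. Dual-luciferase read-out. Three independent assays in triplicate; bexarotene = 100%.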

[5] = organism: Homo sapiens; experiment: Selectivity index, ratio of agonist activity at human RARalpha expressed in HEK293 cells assessed as increase in RARE-mediated transcription relative to bexarotene to agonist activity at human RXRalpha expressed in human HCT116 cells assessed as increase in RXRE-mediated transcription relative to bexarotene
In short: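 HEK293 cells (60,000/well) transfected for 24 h with 250 ng pTK-DR5(X2)-Luc, 25 ng human RARα and 20 ng renilla. Treated 24 h at 100 nM; activity expressed as a percentage of all-trans-retinoic acid. This RARE activity is divided by 100 nM RXRE activity, with the bexarotene ratio set to 1.0.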

| EC50 [1] [µM] | Activity [2] | Activity [3] [%] | Activity [4] | fold change (FC) ([2]; in the assay text read “relative to activity at 25 nM” for “relative to bexarotene”) | SMILES | Ratio [5] |
| --- | --- | --- | --- | --- | --- | --- |
| 0.0338 | Active | 51 to 56 | Active |  | CCN(c1ccc(C(=O)O)c(F)c1)c1cc2c(cc1C)C(C)(C)CCC2(C)C | 0.35 to 0.37 |
| 0.0079 | Active | 51 to 56 | Active |  | CCN(c1ccc(C(=O)O)cc1)c1cc2c(cc1C)C(C)(C)CCC2(C)C | 0.35 to 0.37 |
| 0.0182 | 135 to 146% | 35 to 58 | 20 to 43% |  | CCN(c1ncc(C(=O)O)cn1)c1cc2c(cc1C)C(C)(C)CCC2(C)C | 0.35 to 0.37 |

The remaining lines, values behind:

| SMILES | EC50 [1] [µM] | Activity [2] | Activity [3] [%] | Activity [4] | fold change (FC) ([2]; in the assay text read “relative to activity at 25 nM” for “relative to bexarotene”) | Ratio [5] |
| --- | --- | --- | --- | --- | --- | --- |
| CCN(c1ccc2c(c1)C(C)(C)CCC2(C)C)c1ccc(C(=O)O)cn1 | 0.0138 | 135 to 146% | 35 to 58 | 20 to 43% |  | > 0.5 |
| CCN(c1ccc2c(c1)C(C)(C)CCC2(C)C)c1cnc(C(=O)O)cn1 | 0.3643 |  | 35 to 58 | 20 to 43% | 5 to 16 | > 0.5 |
